Reference: publication PMC10548513 (Chemical Science, 2023)
Positions of bridges follow the written chain, without caps; N, C: chain ends. Non-standard residues stand in square brackets, D forms with d. Residues, ends and D or L forms follow the SMILES beside them. No end group written: not given here. R8 = C=CCCCCCC[C@@](C)(N)C(=O)O; S5 = C=CCCC[C@](C)(N)C(=O)O

Assays:
HeLa cells [1] = assay: Peptide cytotoxicity, WST-8; type: cell-based; settings: 24 h; for Cytotoxicity at 10 µM: peptide 10 µM; for Cytotoxicity at 30 µM: peptide 30 µM
[2] = Relative hydrophobicity by UPLC retention time; type: physicochemical; settings: comparison among stapled peptides st4-1–6 and st7-1–6 (Table S1)
HeLa cells [3] = assay: Luciferase reporter assay, transfection of pDNA with peptide/pDNA complexes; type: cell-based; settings: N/P ratio 16, 24 h
How it was run: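 Peptide/pDNA complexes were made with luciferase-encoding (rLuc) pDNA at an N/P charge ratio (peptide cationic residues to pDNA phosphate) of 8 or 16. They were added to HeLa cells for 24 h. Transfection was read as luminescence, given as RLU normalized to blank; n = 3, mean ± standard deviation.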

Huh-7-Luc cells = assay: RNAi assay by luciferase assay, peptide/siRNA complexes; type: cell-based, human; settings: peptide/Luc-siRNA complex, N/P ratio 16, 48 h, n = 5
How it was run: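 Complexes of peptide with firefly GL3 luciferase siRNA, or scrambled-sequence control siRNA, were prepared at N/P 8 or 16. They were added to Huh-7 cells stably expressing luciferase and incubated for 48 h. Silencing was measured as loss of luminescence; n = 5, mean ± standard deviation.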

Relative hydrophobicity from UPLC retention times [2] | Compound | Cytotoxicity at 10 µM (HeLa cells [1]) | Transfection efficiency of pDNA relative to st7-5 (HeLa cells [3]) | Reduction of the luminescence signal (gene silencing) with Luc-siRNA (Huh-7-Luc cells) | Cytotoxicity at 30 µM (HeLa cells [1])
most hydrophobic | CC[C@H](C)[C@H](NC(=O)CN)C(=O)N[C@@H](CCCCN)C(=O)N[C@@H](CCCCN)C(=O)N[C@@H](Cc1ccccc1)C(=O)N[C@@H](CC(C)C)C(=O)N[C@@H](CCCCN)C(=O)N[C@]1(C)CCCCCCC=CCCC[C@@](C)(C(=O)N[C@@H](Cc2ccccc2)C(=O)N[C@@H](CCCCN)C(N)=O)NC(=O)[C@H](CCCCN)NC(=O)[C@H](C(C)C)NC(=O)[C@H](Cc2ccccc2)NC(=O)[C@H](CCCCN)NC(=O)[C@H](CCCCN)NC(=O)[C@H](C)NC1=O [st7-5] (H-GIKKFLK[R8]AKKFVK[S5]FK-NH2; staple 8-15) | did not show significant cytotoxicity |  |  | 
 | CC[C@H](C)[C@H](NC(=O)CN)C(=O)N[C@@H](CCCNC(=N)N)C(=O)N[C@@H](CCCNC(=N)N)C(=O)N[C@@H](Cc1ccccc1)C(=O)N[C@@H](CC(C)C)C(=O)N[C@@H](CCCNC(=N)N)C(=O)N[C@]1(C)CCCCCCC=CCCC[C@@](C)(C(=O)N[C@@H](Cc2ccccc2)C(=O)N[C@@H](CCCNC(=N)N)C(N)=O)NC(=O)[C@H](CCCNC(=N)N)NC(=O)[C@H](C(C)C)NC(=O)[C@H](Cc2ccccc2)NC(=O)[C@H](CCCNC(=N)N)NC(=O)[C@H](CCCNC(=N)N)NC(=O)[C@H](C)NC1=O [st7-5_R] (H-GIRRFLR[R8]ARRFVR[S5]FR-NH2; staple 8-15) | did not show significant cytotoxicity | about 100 times | ~70% | 
 | GIGKFLHSAKKFGKAFVGEIMNS-NH2 [Magainin 2, reference compound] |  |  |  | did not exhibit cytotoxicity
 | GIKKFLKSAKKFVKAFK-NH2 [Pep-1] |  |  |  | did not exhibit cytotoxicity
